In ChEMBL document CHEMBL2150952 (J Med Chem, 2011):
The source made the active and inactive calls. The calls are words filed in the database; no cut-off is given here.

What was measured:
[1] = Clearance in fasted C57BL6 mouse at 2 mg/kg, iv and 10 mg/kg, po BID; format: ADME, organism-based; conditions: in vivo
Outline: (§1)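 Fasted male C57BL6 mice received 2 mg/kg IV and 10 mg/kg PO. For the reference compound, IV was given as a solution in 60% PEG-200 and PO as a suspension in 1% methocel. Plasma levels were measured by LC-MS/MS. Values are the mean of n = 3 animals.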

[2] = Oral bioavailability in C57BL6 mouse at 10 mg/kg BID; format: ADME, organism-based; conditions: in vivo, in the assay text read “10 mg/kg” for “10 mg/kg BID”
Outline: (§2)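 Fasted male C57BL6 mice given 2 mg/kg IV and 10 mg/kg PO. Plasma drug levels measured by LC-MS/MS, mean of n = 3 animals, and PK parameters derived from these.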

[3] = Half life in fasted C57BL6 mouse at 2 mg/kg, iv and 10 mg/kg, po BID; format: ADME, organism-based; conditions: in vivo; outline: as §1
[4] = Cmax in plasma of fasted C57BL6 mouse at 2 mg/kg, iv and 10 mg/kg, po BID; format: ADME, organism-based; outline: as §1
[5] = AUC in plasma of fasted C57BL6 mouse at 2 mg/kg, iv and 10 mg/kg, po BID; format: ADME, organism-based; outline: as §1
[6] = Volume of distribution in fasted C57BL6 mouse at 2 mg/kg, iv and 10 mg/kg, po BID; format: ADME, organism-based; conditions: in vivo; outline: as §2
Mus musculus [7] = experiment: Antidiabetic activity in po dosed diet-induced obese fasted C57BL6 mouse assessed as increase in glucose clearance administered 1 hr before glucose challenge measured 12 hrs thereafter by OGTT; format: functional; conditions: in the assay text read “2 hrs” for “12 hrs”
Outline: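 Male C57/Bl6 mice were kept on a high fat diet for at least 14 weeks from 6 weeks of age, then fasted 16 h. Compound was given orally 1 h before a 2 g/kg oral glucose load.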

Mus musculus [8] = experiment: Antidiabetic activity in diet-induced obese C57BL6 mouse assessed as reduction in liver triglyceride level at 60 mg/kg, po BID; format: functional, organism-based; design: dose 60 mg/kg
Outline: (§3)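 eDIO mice (high fat diet for at least 18 weeks) were dosed orally bid for 28 days, with n = 8–10/group. At termination, livers were collected for histological steatosis assessment and triglyceride measurement.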

Mus musculus [9] = experiment: Antidiabetic activity in diet-induced obese C57BL6 mouse assessed as reduction in liver steatosis at 20 to 60 mg/kg, po BID measured on day 28; format: functional, organism-based; outline: as §3
Mus musculus [10] = experiment: Antidiabetic activity in diet-induced obese C57BL6 mouse assessed as reduction in liver triglyceride level at 20 mg/kg, po BID; format: functional, organism-based; design: dose 20 mg/kg; outline: as §3
Stearoyl-CoA desaturase = molecular target: T1, Stearoyl-CoA desaturase (Homo sapiens, UniProt O00767); experiment: Inhibition of SCD-1 activity in organic anion transporting polypeptides-deficient human HepG2 cells assessed as reduction in [I-14C] stearoyl CoA desaturation by scintillation counting; format: cell-based
T1 sequence (O00767 whole entry): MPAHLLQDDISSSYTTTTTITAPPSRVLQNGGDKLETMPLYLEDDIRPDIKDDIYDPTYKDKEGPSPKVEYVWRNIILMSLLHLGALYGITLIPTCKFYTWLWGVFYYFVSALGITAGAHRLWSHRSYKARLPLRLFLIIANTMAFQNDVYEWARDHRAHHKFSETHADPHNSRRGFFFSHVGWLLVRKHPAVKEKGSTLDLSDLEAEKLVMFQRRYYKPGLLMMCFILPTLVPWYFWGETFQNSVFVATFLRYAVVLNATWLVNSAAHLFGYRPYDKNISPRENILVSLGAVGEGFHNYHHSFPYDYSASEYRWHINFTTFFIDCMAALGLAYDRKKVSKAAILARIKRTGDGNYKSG

HepG2 = experiment: Ratio IC50 for SCD-1 activity in organic anion transporting polypeptides-deficient human HepG2 cells to IC50 for SCD-1 activity in Sprague-Dawley rat Hepatocytes expressing organic anion transporting polypeptides; format: cell-based
Outline: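 Cellular SCD IC50s measured in human HepG2 cells (lacking active OATPs) and in rat hepatocytes (active OATPs). Hepatocytes preincubated with compound for 15 min at 37 °C, then given 14C-stearic acid (final 0.5 μCi/ml) for 1 h with shaking. Lipids hydrolysed in 2N NaOH at 75 °C, acidified and extracted. Radiolabelled oleic and stearic acid resolved by HPLC with flow scintillation detection. Mean of at least n = 3. HepG2 IC50 divided by hepatocyte IC50.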

Acyl-CoA desaturase 1 [11] = molecular target: T2, Acyl-CoA desaturase 1 (Rattus norvegicus, UniProt P07308); experiment: Inhibition of SCD-1 activity in Sprague-Dawley rat Hepatocytes expressing organic anion transporting polypeptides assessed as reduction in [I-14C] […] desaturation by scintillation counting; format: cell-based, Hepatocyte
T2 sequence (P07308 whole entry): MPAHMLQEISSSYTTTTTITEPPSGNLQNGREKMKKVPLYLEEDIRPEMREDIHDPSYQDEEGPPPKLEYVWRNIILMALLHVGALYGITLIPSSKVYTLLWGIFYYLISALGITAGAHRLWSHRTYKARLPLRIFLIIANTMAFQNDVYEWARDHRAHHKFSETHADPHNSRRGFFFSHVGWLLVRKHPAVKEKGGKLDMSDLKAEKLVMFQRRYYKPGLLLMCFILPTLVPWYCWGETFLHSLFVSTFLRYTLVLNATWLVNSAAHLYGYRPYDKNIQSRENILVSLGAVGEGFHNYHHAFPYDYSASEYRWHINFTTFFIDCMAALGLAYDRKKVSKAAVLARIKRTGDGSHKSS
Outline: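 Rat hepatocytes (4 × 10^6 cells/mL) were preincubated with compound for 15 min at 37 °C/5% CO2. 14C-stearic acid (final 0.5 μCi/mL) was then added for 1 h with shaking. Cells were washed, hydrolyzed in 2N NaOH at 75 °C for 1 h, acidified and extracted. Radiolabeled oleic and stearic acids were quantified by HPLC with flow scintillation detection. Mean of at least n = 3.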

Acyl-CoA desaturase 1 [12] = molecular target: T2, Acyl-CoA desaturase 1; experiment: Inhibition of SCD-1 activity in Sprague-Dawley rat microsome assessed as reduction in [I-14C] stearoyl CoA desaturation by scintillation counting; format: microsomes
Liver = experiment: Ratio drug uptake in liver to harderian gland of C57BL6 mouse at 10 mg/kg, po measured 6 hrs post dose; format: ADME, organism-based; design: dose 10 mg/kg, route oral; conditions: in vivo
Outline: (§4)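 Single oral dose of 10 mg/kg in 0.5% methylcellulose to fed C57BL6 mice (n = 2). Animals sacrificed 6 h post dose. Plasma, liver, skin and Harderian gland collected. Tissues homogenized in MeCN/water with internal standard and drug quantified by LC-MS against a standard curve made in blank plasma. Concentration ratio calculated.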

[13] = Ratio drug uptake in liver to plasma of C57BL6 mouse at 10 mg/kg, po measured 6 hrs post dose; format: ADME, organism-based; design: dose 10 mg/kg, route oral; conditions: liver and plasma; outline: as §4
Mus musculus [14] = experiment: Antidiabetic activity in diet-induced obese C57BL6 mouse assessed as reduction in body weight gain at 30 mg/kg, po BID; format: functional, organism-based; design: dose 30 mg/kg
Mus musculus [15] = experiment: Inhibition of SCD activity in liver of diet-induced obese C57BL6 mouse assessed as reduction in desaturation induces at 30 mg/kg, po BID; format: functional, organism-based; design: dose 30 mg/kg

SMILES	IC50 (Stearoyl-CoA desaturase)	IC50 (Acyl-CoA desaturase 1 [11])	IC50 (Acyl-CoA desaturase 1 [12])	Ratio (Liver)	Ratio IC50 (HepG2)	other results
O=C([O-])Cn1nnc(-c2cc(N3CCC(Oc4cc(F)ccc4Br)CC3)no2)n1.[Na+]						clearance [1]: 41 mL/min/kg; bioavailability [2]: 12%; half-life [3]: 42 min; Cmax [4]: 400 nM; AUC [5]: 1 µM·h; Vd [6]: 1 L/kg
O=C(O)Cn1nnc(-c2cc(N3CCC(Oc4cc(F)ccc4Br)CC3)no2)n1						Activity (Mus musculus [7]): Dose-dependent effect; Activity (Mus musculus [8]): inactive; Activity (Mus musculus [9]): Active; Activity (Mus musculus [10]): Active
O=C(O)Cn1nnc(-c2nnc(N3CCC(Oc4cc(F)ccc4Br)CC3)s2)n1	904 nM	189 nM	7 nM	40	5	Activity (Mus musculus [14]): inactive; inhibition (Mus musculus [15]): Active

The next lines start with results.

IC50 (Stearoyl-CoA desaturase)	IC50 (Acyl-CoA desaturase 1 [11])	IC50 (Acyl-CoA desaturase 1 [12])	Ratio (Liver)	SMILES	Ratio IC50 (HepG2)	other results
12600 nM	3070 nM	34 nM	26	Fc1ccc(Br)c(OC2CCN(c3nnc(-c4nn[nH]n4)s3)CC2)c1	4	
> 50000 nM	3470 nM	276 nM	330	FC(F)(F)c1ccccc1OC1CCN(c2nnc(-c3nn[nH]n3)s2)CC1	> 14	Kp at 6 h [13]: 15
